Assay results as given in ChEMBL document CHEMBL3259675, “Novel N-substituted sophoridinol derivatives as anticancer agents” (Eur J Med Chem, 2014).
Blank lines part the entries; values can stand above or below the compound they belong to.

Columns and labels:
HepG2 [1] = assay: Antiproliferative activity against human HepG2 cells assessed as growth inhibition at 10 ug/ml after 48 hrs by MTT assay; assay type: functional; settings: HepG2, 48 h
Method in brief: (§1)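 Cell lines from ATCC, grown in MEM-EBSS with 10% FBS and 1% penicillin-streptomycin at 37 °C, 5% CO2. Seeded at 4000 cells/well, left 24 h, then exposed to a concentration series for 48 h. Growth read by MTT. Percent inhibition was computed at each concentration and IC50 derived from it. Triplicate determinations, reported as mean SD.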

[2] = Oral bioavailability in Sprague-Dawley rat at 25 mg/kg administered as single dose; assay type: ADME, organism-based; settings: in vivo
Method in brief: (§2)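 Male rats, 3 per study, each given a single dose of 25 mg/kg orally (ig) or 5 mg/kg iv. PK parameters from non-compartmental analysis. Oral bioavailability calculated from the ig and iv data.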

[3] = Antiproliferative activity against human U87 cells assessed as growth inhibition after 48 hrs by MTT assay; assay type: functional, cell-based, U-87MG ATCC; settings: U-87 MG; method in brief: as §1
HepG2 [4] = assay: Cell cycle arrest in human HepG2 cells assessed as accumulation at G0/G1 phase at 10 ug/ml after 24 hrs by FACS flow cytometric analysis (reference value: 4.1 %); assay type: functional; settings: HepG2, 24 h
Method in brief: (§3)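 HepG2 cells exposed to 0, 2.5, 5 or 10 µg/ml for 24 h, then harvested. Fixed in 70% ethanol and held at −20 °C. Cell-cycle distribution determined by flow cytometry, with untreated cells as control.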

[5] = Tmax in Sprague-Dawley rat at 25 mg/kg, ig administered as single dose; assay type: ADME, organism-based; set-up: dose 25 mg/kg, route intragastric; settings: in vivo, po; method in brief: as §2
[6] = Half life in Sprague-Dawley rat at 25 mg/kg, ig administered as single dose; assay type: ADME, organism-based; set-up: dose 25 mg/kg, route intragastric; settings: in vivo, po; method in brief: as §2
[7] = Mean residence time in Sprague-Dawley rat at 25 mg/kg, ig administered as single dose; assay type: ADME, organism-based; set-up: dose 25 mg/kg, route intragastric; settings: in vivo, po; method in brief: as §2
HCT-116 = assay: Antiproliferative activity against human HCT116 cells assessed as growth inhibition after 48 hrs by MTT assay; assay type: functional, cell-based; settings: HCT-116, 48 h; method in brief: as §1
[8] = Mean residence time in Sprague-Dawley rat at 5 mg/kg, iv administered as single dose; assay type: ADME, organism-based; set-up: dose 5 mg/kg, route intravenous; settings: in vivo; method in brief: as §2
[9] = Cmax in Sprague-Dawley rat at 25 mg/kg, ig administered as single dose; assay type: ADME, organism-based; set-up: dose 25 mg/kg, route intragastric; settings: in vivo, po; method in brief: as §2
HepG2 [10] = assay: Cell cycle arrest in human HepG2 cells assessed as accumulation at G0/G1 phase at 2.5 ug/ml after 24 hrs by FACS flow cytometric analysis (reference value: 4.1 %); assay type: functional; settings: HepG2, 24 h; method in brief: as §3
[11] = AUC (0 to time) in Sprague-Dawley rat at 5 mg/kg, iv administered as single dose; assay type: ADME, organism-based; set-up: dose 5 mg/kg, route intravenous; settings: plasma
Method in brief: (§4)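 Single dose given to three male rats per study, by oral gavage or intravenous injection. AUC was derived by non-compartmental analysis, n = 3.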

Mus musculus [12] = assay: Toxicity in mouse at 250 to 1000 mg/kg, ig; assay type: organism-based; set-up: dose 250-1000 mg/kg, route intragastric; settings: in vivo, po
Method in brief: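 Single-dose toxicity in mice: compound given intragastrically at 250, 500 or 1000 mg/kg, with deaths monitored.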

[13] = AUC (0 to time) in Sprague-Dawley rat at 25 mg/kg, ig administered as single dose; assay type: ADME, organism-based; set-up: dose 25 mg/kg, route intragastric; settings: plasma, po; method in brief: as §4
HepG2 [14] = assay: Antiproliferative activity against human HepG2 cells assessed as growth inhibition after 48 hrs by MTT assay; assay type: functional, cell-based; settings: HepG2, 48 h; method in brief: as §1
[15] = Tmax in Sprague-Dawley rat at 5 mg/kg, iv administered as single dose; assay type: ADME, organism-based; set-up: dose 5 mg/kg, route intravenous; settings: in vivo; method in brief: as §2
MCF7 = assay: Antiproliferative activity against human MCF7 cells assessed as growth inhibition after 48 hrs by MTT assay; assay type: functional, cell-based; settings: MCF7, 48 h; method in brief: as §1
[16] = Half life in Sprague-Dawley rat at 5 mg/kg, iv administered as single dose; assay type: ADME, organism-based; set-up: dose 5 mg/kg, route intravenous; settings: in vivo; method in brief: as §2
HepG2 [17] = assay: Cell cycle arrest in human HepG2 cells assessed as accumulation at G0/G1 phase at 5 ug/ml after 24 hrs by FACS flow cytometric analysis (reference value: 4.1 %); assay type: functional; settings: HepG2, 24 h; method in brief: as §3
[18] = Cmax in Sprague-Dawley rat at 5 mg/kg, iv administered as single dose; assay type: ADME, organism-based; set-up: dose 5 mg/kg, route intravenous; settings: in vivo; method in brief: as §2
Mus musculus [19] = assay: Toxicity in mouse assessed as body weight at 250 to 1000 mg/kg, ig; assay type: organism-based; set-up: dose 250-1000 mg/kg, route intragastric; settings: in vivo, po
KB = assay: Antiproliferative activity against human KB cells assessed as growth inhibition after 48 hrs by MTT assay; assay type: functional, cell-based; method in brief: as §1
NCI-H1299 = assay: Antiproliferative activity against human NCI-H1299 cells assessed as growth inhibition after 48 hrs by MTT assay; assay type: functional, cell-based; settings: NCI-H1299, 48 h; method in brief: as §1

Structure (SMILES): COC(=O)CCC[C@H]1NC[C@H]2CCCN3CCC[C@H]1[C@H]23
inhibition at 10 µg/mL (HepG2 [1]): 33.4%

Structure (SMILES): COC(=O)CCC[C@@H]1[C@H]2CCCN3CCC[C@H](CN1Cc1ccco1)[C@@H]23
inhibition at 10 µg/mL (HepG2 [1]): 16.6%

bioavailability [2]: 18%
Tmax [5]: 0.66 h
half-life [6]: 3.87 h
MRT [7]: 3.28 h
IC50 (HCT-116): 10.6 µM
MRT [8]: 2.39 h
Cmax [9]: 5.25 µM
AUC [11]: 20.5 µM·h
AUC [13]: 18.6 µM·h
IC50 (HepG2 [14]): 9.37 µM
Tmax [15]: 0.25 h
IC50 (MCF7): 5.73 µM
half-life [16]: 4.46 h
Cmax [18]: 3.43 µM
IC50 (KB): 19.7 µM
IC50 (NCI-H1299): 5.55 µM
Structure (SMILES): OCCCC[C@@H]1[C@H]2CCCN3CCC[C@H](CN1Cc1ccc(Cl)cc1)[C@@H]23
IC50 [3]: 4.52 µM
inhibition at 10 µg/mL (HepG2 [4]): 3.3%
inhibition at 10 µg/mL (HepG2 [1]): 87.7%
inhibition at 2.5 µg/mL (HepG2 [10]): 4.1%
Activity (Mus musculus [12]): Non-toxic
inhibition at 5 µg/mL (HepG2 [17]): 3.3%
Activity (Mus musculus [19]): Non-toxic

Structure (SMILES): COCCCC[C@@H]1[C@H]2CCCN3CCC[C@H](CN1Cc1ccccc1)[C@@H]23
inhibition at 10 µg/mL (HepG2 [1]): 4.4%

Structure (SMILES): OCCCC[C@@H]1[C@H]2CCCN3CCC[C@H](CN1Cc1ccncc1)[C@@H]23
inhibition at 10 µg/mL (HepG2 [1]): 1.2%

IC50 (HCT-116): 4.32 µM
IC50 (HepG2 [14]): 1.66 µM
IC50 (MCF7): 14.3 µM
IC50 (KB): > 200 µM
IC50 (NCI-H1299): 11 µM
Structure (SMILES): CC[C@@]1(O)C(=O)OCc2c1cc1n(c2=O)Cc2cc3c(CN(C)C)c(O)ccc3nc2-1 [TOPOTECAN]
IC50 [3]: 0.16 µM
inhibition at 10 µg/mL (HepG2 [1]): 72.6%

Structure (SMILES): O=C(O)CCC[C@@H]1[C@H]2CCCN3CCC[C@H](CN1Cc1ccccc1)[C@@H]23
inhibition at 10 µg/mL (HepG2 [1]): 1.5%

Structure (SMILES): Cc1ccc(CN2C[C@H]3CCCN4CCC[C@@H]([C@H]34)[C@H]2CCCCO)cc1
inhibition at 10 µg/mL (HepG2 [1]): 17.8%

Structure (SMILES): OCCCC[C@@H]1[C@H]2CCCN3CCC[C@@H](CN1Cc1ccccc1)[C@@H]23
inhibition at 10 µg/mL (HepG2 [1]): 31%

Structure (SMILES): COC(=O)CCC[C@@H]1[C@H]2CCCN3CCC[C@H](CN1Cc1ccncc1)[C@@H]23
inhibition at 10 µg/mL (HepG2 [1]): 29.9%

Structure (SMILES): OCCCC[C@@H]1[C@H]2CCCN3CCC[C@H](CN1CCc1ccccc1)[C@@H]23
inhibition at 10 µg/mL (HepG2 [1]): 34.6%

Structure (SMILES): OCCCC[C@@H]1[C@H]2CCCN3CCC[C@H](CN1Cc1ccc(F)cc1)[C@@H]23
inhibition at 10 µg/mL (HepG2 [1]): 35.7%

Structure (SMILES): CCOCCCC[C@@H]1[C@H]2CCCN3CCC[C@H](CN1Cc1ccccc1)[C@@H]23
inhibition at 10 µg/mL (HepG2 [1]): 2.1%

Structure (SMILES): COC(=O)CCC[C@@H]1[C@H]2CCCN3CCC[C@H](CN1CC(C)C)[C@@H]23
inhibition at 10 µg/mL (HepG2 [1]): 26.8%

Structure (SMILES): COC(=O)CCC[C@@H]1[C@H]2CCCN3CCC[C@@H](CN1Cc1ccc(F)cc1)[C@@H]23
inhibition at 10 µg/mL (HepG2 [1]): 0.8%

Structure (SMILES): CCCN1C[C@H]2CCCN3CCC[C@@H]([C@H]23)[C@H]1CCCCO
inhibition at 10 µg/mL (HepG2 [1]): 0.9%

Structure (SMILES): O=C(O)CCC[C@@H]1[C@H]2CCCN3CCC[C@H](CN1Cc1ccccc1F)[C@@H]23
inhibition at 10 µg/mL (HepG2 [1]): 1.6%

Structure (SMILES): COC(=O)CCC[C@@H]1[C@H]2CCCN3CCC[C@H](CN1Cc1ccc(Br)cc1)[C@@H]23
inhibition at 10 µg/mL (HepG2 [1]): 89.6%

Structure (SMILES): O=C(O)CCC[C@@H]1[C@H]2CCCN3CCC[C@H](CN1Cc1cccc(Cl)c1)[C@@H]23
inhibition at 10 µg/mL (HepG2 [1]): 22.8%

Structure (SMILES): O=C(O)CCC[C@@H]1[C@H]2CCCN3CCC[C@H](CN1Cc1cccc(F)c1)[C@@H]23
inhibition at 10 µg/mL (HepG2 [1]): 25.2%

Structure (SMILES): OCCCC[C@@H]1[C@H]2CCCN3CCC[C@@H](CN1Cc1ccc(Cl)cc1)[C@@H]23
inhibition at 10 µg/mL (HepG2 [1]): 4.9%

Structure (SMILES): CCCCN1C[C@H]2CCCN3CCC[C@@H]([C@H]23)[C@H]1CCCCO
inhibition at 10 µg/mL (HepG2 [1]): 19.7%

Structure (SMILES): OCCCC[C@@H]1[C@H]2CCCN3CCC[C@@H](CN1Cc1ccc(F)cc1)[C@@H]23
inhibition at 10 µg/mL (HepG2 [1]): 0.1%

Structure (SMILES): COC(=O)CCC[C@@H]1[C@H]2CCCN3CCC[C@H](CN1Cc1ccc(F)cc1)[C@@H]23
inhibition at 10 µg/mL (HepG2 [1]): 73.1%
